Source: PubChem (Broad Institute)
Most compounds without a hit are left out; they make up all but 5.8% or so of the library.
KDM4C inh: KDM4C (human) demethylase inhibition; GST-KDM4C 2-372, H3K9me3 peptide, LANCE TR-FRET; inhibition, % at 12.5 µM; Q9H3R0; actives 0.15% (n = 96,000);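 active = mean replicate inhibition above about 25%, with at least 55% of replicates also reaching it, limit read from the data, passing the limit was not always enough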
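System – N-terminal GST-fused human GASC-1 (KDM4C) fragment, residues 2-372 · Input – enzyme final amount 10 nM · Technique – LANCE TR-FRET, Eu antibody, ULight-streptavidin, EDTA, ex 340 nm, em 618/671 nm · Medium – HEPES buffer, pH 7.5, plus ascorbate · Incubation – enzyme reaction 30 min, then detection 60 min, both room temperature · Reagent – H3K9me3 peptide with Fe(II)/2OG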
IDH1 mut inh: inhibitors of human IDH1 R132H; O75874; IDH1 R132H reductase, diaphorase/resazurin fluorescence, 60 min; inhibition, % at 10 µM; actives 0.18% (n = 70,000); AID 624101; in the data active = inhibition above about 34%;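 note: 0% = DMSO and 100% = no enzyme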
Target sequence (O75874 whole entry R132H): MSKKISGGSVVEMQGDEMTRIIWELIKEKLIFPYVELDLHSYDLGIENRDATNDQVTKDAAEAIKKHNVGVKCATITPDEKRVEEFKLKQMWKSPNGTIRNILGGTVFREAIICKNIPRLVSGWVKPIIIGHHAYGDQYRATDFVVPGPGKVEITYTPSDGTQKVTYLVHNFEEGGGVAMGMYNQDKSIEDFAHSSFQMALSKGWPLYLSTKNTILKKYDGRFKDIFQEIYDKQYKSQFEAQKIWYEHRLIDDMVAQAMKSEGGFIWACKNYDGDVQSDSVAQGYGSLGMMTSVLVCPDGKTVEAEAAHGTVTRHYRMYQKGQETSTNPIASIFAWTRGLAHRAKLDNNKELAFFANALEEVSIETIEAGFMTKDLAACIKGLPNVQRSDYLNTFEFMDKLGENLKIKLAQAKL
Pf Dd2 growth: P. falciparum Dd2 growth inhibition; SYBR Green, 72 h; hits give low values; activity change, % at 10 µM; actives 2.3% (n = 94,000); in the data active = activity change below about -80%
Tcruzi prolif: inhibitors of T. cruzi proliferation; T. cruzi beta-gal in NIH3T3, GalScreen luminescence, 90 h; inhibition, % at 8.34 µM; actives 5.9% (n = 77,000);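 active = mean inhibition above about 93%, with at least 55% of replicates each passing it, limit read from the data, passing the limit was not always enough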
* = called active by the depositor; ? = inconclusive; nt = no result shown.

SMILES	KDM4C inh	IDH1 mut inh	Pf Dd2 growth	Tcruzi prolif
C/C=C/c1ccc([C@H]2[C@@H](CO)N(C(=O)CC)[C@@H]2CNCC2CCCCC2)cc1	1.6	nt	-85.0*	nt
Cc1ccc(C(=O)c2oc3ccccc3c2NC(=O)c2cc3ccccc3oc2=O)cc1F	nt	-0.3	nt	nt
Cc1ccc(S(=O)(=O)N(C)C[C@H]2OCCCC[C@@H](C)Oc3ccc(NC(=O)c4ccccc4)cc3C(=O)N([C@@H](C)CO)C[C@@H]2C)cc1	-2.0	nt	?	46.2
Cc1ccc2nc(-c3ccc(NC(=O)COc4ccc([N+](=O)[O-])cc4)cc3)sc2c1	nt	1.2	nt	nt
COc1ccc(NC(=O)c2c(-c3ccccc3)csc2NC(=O)CN2CCOCC2)cc1	nt	0.4	nt	nt
COC(=O)COc1c(Br)cc(C2C3=C(CCCC3=O)NC3=C2C(=O)CCC3)cc1OC	nt	0.3	nt	nt
Cc1ccc(O)c(NC(=S)NC(=O)c2ccc(-c3ccccc3[N+](=O)[O-])o2)c1	nt	-0.3	nt	nt
C[C@H](CO)N1C[C@H](C)[C@H](CN(C)C(=O)Nc2cccc(C(F)(F)F)c2)OCc2ccccc2-c2c(n(C)c3ccccc23)C1=O	-3.5	nt	-53.0	nt
CC(C)(C)c1ccc(SCC(O)CSc2nc3c(cc2C#N)CCCC3)cc1 (stereo unspecified)	nt	-0.4	nt	nt
COc1cccc(S(=O)(=O)N(C)C[C@H]2Oc3ncc(-c4cccc(C(=O)N(C)C)c4)cc3C(=O)N([C@H](C)CO)C[C@@H]2C)c1	-0.4	-20.1	-83.7*	14.4
COc1ccc2c3c([nH]c2c1)[C@@H](CO)N(Cc1cccc(F)c1)CC31CN(C(C)=O)C1	1.2	nt	-85.0*	nt
COc1ccc(S(=O)(=O)N(C)C[C@@H]2OCCCC[C@@H](C)Oc3ccc(NS(=O)(=O)c4ccc(Cl)cc4)cc3C(=O)N([C@H](C)CO)C[C@H]2C)cc1	nt	nt	-23.2	nt
Cc1cc(OCc2noc(CSc3ccc(C(F)(F)F)cn3)n2)cc(C)c1Cl	nt	1.3	nt	nt
COc1ccc(C#Cc2ccc([C@H]3[C@@H](CO)N4CCCCN(Cc5ccccc5F)C[C@H]34)cc2)cc1	-1.4	nt	-71.7	-8.7
COc1ccc(Cl)cc1N(CC(=O)Nc1ccc(Br)cc1F)S(C)(=O)=O	nt	0.3	nt	nt
COc1ccc(CN(C)C[C@@H]2Oc3c(NC(=O)CCCCCC(=O)Nc4ccccc4N)cccc3C(=O)N([C@@H](C)CO)C[C@H]2C)cc1	-2.1	nt	-90.3*	nt
CCC(=O)NC[C@@H]1[C@@H](c2ccc(C3=CCCC3)cc2)[C@H](CO)N1C(C)=O	1.4	nt	-35.5	93.8
CN(CC(=O)Nc1ccccc1Sc1ccccc1)S(=O)(=O)c1ccc(F)cc1	nt	0.2	nt	nt
Cc1ccc(-c2ccc(C3[C@@H]4CN(C(=O)Nc5ccc(C(F)(F)F)cc5)C[C@H]3N4)cc2)cc1 (stereo partly specified)	-5.2	nt	-85.0*	nt
Cc1ccccc1S(=O)(=O)N1[C@H](C#N)[C@@H](c2ccc(C#CC3CC3)cc2)[C@@H]1CO	-0.4	nt	-84.7*	74.4
O=C(CCCCCC(=O)Nc1ccccc1O)N/N=C/c1ccc(S(=O)(=O)O)o1	nt	-0.3	nt	nt
COc1ccc2c3c([nH]c2c1)[C@H](CO)N(Cc1cccc(Cl)c1)CC31CN(C(C)=O)C1	0.4	nt	-83.3*	nt
O=C(NC[C@@H]1CC[C@H]2[C@H](CN2Cc2cc(-c3ccccc3)on2)O1)c1ccc2c(c1)OCO2	nt	nt	-89.8*	nt
COc1ccc2c3c(n(C)c2c1)[C@H](CO)N(C(=O)Nc1ccc(F)cc1)CC31CN(Cc2cccnc2)C1	1.4	nt	-89.4*	nt
C[C@H](CO)N1C[C@H](C)[C@H](CN(C)C(=O)Nc2cccc3ccccc23)OCCCC[C@H](C)Oc2ccc(NC(=O)Cc3ccccc3)cc2C1=O	-2.6	nt	-82.5*	41.9
CS(=O)(=O)N(CC(=O)Nc1ccccc1C(=O)N1CCOCC1)c1cccc(Cl)c1Cl	nt	0.1	nt	nt
COc1ccc2c3c(n(C)c2c1)[C@@H](CO)N(CC1CCCC1)CC31CCN(C(=O)CN(C)C)CC1	1.5	nt	-85.0*	nt
CCN(CC)C(=O)c1ccc(Nc2nnc(-c3ccc(C)c(S(N)(=O)=O)c3)c3ccccc23)cc1	nt	-0.2	nt	nt
